From ChEMBL document CHEMBL1800061 (J Med Chem, 2010)
Values after ≈ are worked out from the molar mass of the structure shown. Active and inactive are the calls of the source. No cut-off for these calls is given here.

Key:
PC-3 = assay: Antiproliferative activity against human PC3 cells after 72 hrs by sulforhodamine B assay; format: functional; conditions: PC-3, 72 h
How it was run: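 Cell lines were grown in DMEM with 10% FCS and treated with increasing concentrations for 72 h. Growth was read by sulforhodamine B staining and GI50 was derived. Values are means of at least three replicates with SD.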

MCF7 [1] = assay: Cell cycle arrest in human MCF7 cells assessed as concomitant increase in cells at S phase at 1 to 10 umol/L after 24 hrs by propidium iodide staining based flow cytometric analysis; format: functional
MCF7 [2] = assay: Cell cycle arrest in human MCF7 cells assessed as concomitant increase in cells at G2/M phase at 1 to 10 umol/L after 24 hrs by propidium iodide staining based flow cytometric analysis; format: functional
MCF7 [3] = assay: Induction of apoptosis in human MCF7 cells assessed as increase in sub-G1 population at 1 to 10 umol/L after 24 hrs by […] staining based flow cytometric analysis; format: functional, cell-based
[4] = target: Cyclin-dependent kinase 1 (Homo sapiens) (UniProt P06493); assay: Inhibition of CDK1-mediated phosphorylation of PP1a at Thr320 in human HCT116 cells after 24 hrs by immunoblotting analysis; format: cell-based; conditions: HCT-116
How it was run: (§1)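 HCT116 colon cancer cells were kept in DMEM with 10% FCS. Cells (8×10^5) were plated, dosed 24 h later, and exposed for 4 or 24 h. Whole-cell lysates were made in RIPA buffer with phosphatase and protease inhibitor cocktails and normalised by BCA protein assay. They were immunoblotted for phospho-sites, total proteins and cyclins.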

[5] = target: Cyclin-dependent kinase 6 (Homo sapiens) (UniProt Q00534); assay: Inhibition of CDK6-mediated phosphorylation of RB protein in human HCT116 cells after 4 hrs by immunoblotting analysis; format: cell-based; conditions: HCT-116; how it was run: as §1
[6] = Aqueous solubility of the compound in PBS as pH 7.4; format: physicochemical
[7] = Elimination half life in mouse at 10 mg/kg, po; format: ADME, organism-based; parameters: dose 10 mg/kg, route oral; conditions: in vivo, read-out: beta t1/2
How it was run: (§2)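 Mice given 10 mg/kg by the ip, iv or oral route. Plasma levels were measured at 8 time points, with 3 animals per route for po and iv. Parameters came from a noncompartmental model. AUCINF was extrapolated to infinity, and bioavailability was calculated from AUCINF. The terminal slope used 3 points.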

Mus musculus [8] = assay: AUC (0 to infinity) in mouse at 10 mg/kg, po; format: ADME, organism-based, Plasma; parameters: time infinity, dose 10 mg/kg, route oral; conditions: in vivo; how it was run: as §2
[9] = Apparent volume of distribution in mouse at 10 mg/kg, iv; format: ADME, organism-based; parameters: dose 10 mg/kg, route intravenous; conditions: in vivo, read-out: Vz; how it was run: as §2
[10] = Volume of distribution at steady state in mouse at 10 mg/kg, iv; format: ADME, organism-based; parameters: dose 10 mg/kg, route intravenous; conditions: in vivo, read-out: Vdss
[11] = AUC (0 to last) in mouse at 10 mg/kg, iv; format: ADME, organism-based; parameters: time 0 - last, dose 10 mg/kg, route intravenous; conditions: plasma; how it was run: as §2
Mus musculus [12] = assay: Inhibition of cyclin-dependent kinase substrate […] phosphorylation in nude BALB/c mouse PBMC at 50 mg/kg, po measured after 24 hrs by immunostaining and flow cytometric analysis; format: functional, organism-based; parameters: dose 50 mg/kg
How it was run: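 Female nu/nu-BALB/c athymic nude mice (7 weeks old) given a single oral gavage dose in 28% PEG300/5% dimethylacetamide/10% HPB cyclodextrin in water. PBMC were isolated from cardiac blood after red-cell lysis, then fixed, permeabilized and stained with primary antibodies (1:100, 1 h, RT) and an Alexa Fluor 488 secondary (1:200, 1 h). Read-out was flow cytometry; n=4 (n=3 at 100 mg/kg).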

[13] = target: Mitogen-activated protein kinase 9 (Homo sapiens) (UniProt P45984); assay: Inhibition of JNK2 assessed as residual enzyme activity at 10 uM
[14] = target: Mitogen-activated protein kinase 11 (Homo sapiens) (UniProt Q15759); assay: Inhibition of P38beta MAPK assessed as residual enzyme activity at 10 uM
[15] = target: Serine/threonine-protein kinase Sgk1 (Homo sapiens) (UniProt O00141); assay: Inhibition of SGK1 assessed as residual enzyme activity at 10 uM
[16] = target: Ribosomal protein S6 kinase beta-1 (Homo sapiens) (UniProt P23443); assay: Inhibition of S6K1 assessed as residual enzyme activity at 10 uM
[17] = target: Protein kinase C zeta type (Homo sapiens) (UniProt Q05513); assay: Inhibition of PKCzeta assessed as residual enzyme activity at 10 uM
Mus musculus [18] = assay: Inhibition of cyclin-dependent kinase substrate RB phosphorylation at Thr 821 in nude BALB/c mouse PBMC at 75 mg/kg, po measured after 24 hrs by immunostaining and flow cytometric analysis; format: functional
How it was run: (§3)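 Seven-week-old female nu/nu-BALB/c nude mice got a single oral gavage (vehicle 28% PEG300/5% dimethylacetamide/10% HPB cyclodextrin in water). Blood was taken by cardiac puncture at 6 h or 24 h, red cells were lysed, and PBMC were fixed and permeabilized. Cells were stained with Rb, Rb pThr821, PolII or PolII pSer2 antibodies plus an Alexa488 secondary, then read by flow cytometry; n=4 (n=3 at 100 mg/kg).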

Mus musculus [19] = assay: Inhibition of cyclin-dependent kinase substrate […] phosphorylation at Ser2 in nude BALB/c mouse PBMC at 50 to 100 mg/kg, po measured after 6 hrs by immunostaining and flow cytometric analysis; format: organism-based; parameters: dose 50-100 mg/kg, route oral; conditions: in vivo; how it was run: as §3
[20] = target: MAP kinase-activated protein kinase 5 (Homo sapiens) (UniProt Q8IW41); assay: Inhibition of PRAK assessed as residual enzyme activity at 10 uM
[21] = target: Serine/threonine-protein kinase BRSK2 (Homo sapiens) (UniProt Q8IWQ3); assay: Inhibition of BRSK2 assessed as residual enzyme activity at 10 uM
[22] = target: Serine/threonine-protein kinase PAK 4 (Homo sapiens) (UniProt O96013); assay: Inhibition of PAK4 assessed as residual enzyme activity at 10 uM
[23] = target: Tyrosine-protein kinase CSK (Homo sapiens) (UniProt P41240); assay: Inhibition of CSK assessed as residual enzyme activity at 10 uM
[24] = target: Insulin receptor-related protein (Homo sapiens, UniProt P14616); assay: Inhibition of IRR assessed as residual enzyme activity at 10 uM
[25] = target: Serine/threonine-protein kinase 26 (Homo sapiens) (UniProt Q9P289); assay: Inhibition of MST4 assessed as residual enzyme activity at 10 uM
[26] = target: Tyrosine-protein kinase SYK (Homo sapiens) (UniProt P43405); assay: Inhibition of SYK assessed as residual enzyme activity at 10 uM
[27] = target: Mitogen-activated protein kinase 1 (Homo sapiens, UniProt P28482); assay: Inhibition of ERK2 at 0.1 uM
[28] = target: Eukaryotic elongation factor 2 kinase (Homo sapiens) (UniProt O00418); assay: Inhibition of EFK2 assessed as residual enzyme activity at 10 uM

CC(C)c1cnn2c(NCc3ccccc3)cc(N[C@@H](CO)[C@H](O)CO)nc12
GI50 (PC-3): 500 nM | Activity (MCF7 [1]): Active | Activity (MCF7 [2]): Active | Activity (MCF7 [3]): Active | inhibition [4]: Active | inhibition [5]: inactive | solubility [6]: 54 µM (≈ 20.8 µg/mL) | half-life [7]: 2.97 h | AUC (Mus musculus [8]): 32100 ng·h/mL | Vd [9]: 1.39 L/kg | Vd [10]: 0.754 L/kg | AUC(0-t) [11]: 36200 ng·h/mL | inhibition (Mus musculus [12]): inactive | Activity [13]: 94% | Activity [14]: 94% | Activity [15]: 92% | Activity [16]: 77% | Activity [17]: 64% | inhibition in vivo at 75 mg/kg (Mus musculus [18]): 50% | inhibition (INH) (Mus musculus [19]): Active | Activity [20]: 97% | Activity [21]: 108% | Activity [22]: 55% | Activity [23]: 77% | Activity [24]: 32% | Activity [25]: 92% | Activity [26]: 120% | inhibition [27]: < 50% | Activity [28]: 92%
